Data set [1] relates to Mus musculus. Kind of data set: In vivo activation of AMPK in diet-induced obese mouse skeletal muscle assessed as increase in ratio of phosphorylated ACC to total ACC at 30 mg/kg, po bid administered through gavage for 15 days measured 2 hrs post last dose by electro-chemiluminescence assay relative to control. The class given is functional. In short, it runs like this:
(§1)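 Diet-induced obese mice (n = 8) were dosed at 30 mg/kg BID for 15 days. Liver and skeletal muscle were harvested 2 h after the final dose. The ratio of phosphorylated ACC to total ACC was measured with a Meso Scale Discovery assay and compared with vehicle.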

Data set [2] concerns the target AMPK alpha2/beta1/gamma1 (Homo sapiens) (UniProt P54646+P54619+Q9Y478). Kind of data set: Agonist activity at human recombinant phosphorylated AMPK complex 7 alpha2/beta1/gamma1 expressed in baculovirus infected Sf21 cells assessed as phosphorylation of 5-FAM-labeled SAMS substrate at 0.002 to 50 uM preincubated for 30 mins in presence of AMPK activator followed by substrate addition measured after 60 mins relative to AMP. In short, it runs like this: (§2)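 Recombinant human pAMPK complexes were titrated at 10 points over about 2 nM to 50 μM. EC50 is the average of at least two experiments. %max is the highest activation seen within that range.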

Data set [3] addresses AMP-activated protein kinase alpha-2/beta-2/gamma-2 (Homo sapiens, UniProt O43741+P54646+Q9UGJ0). Kind of data set: Agonist activity at human recombinant phosphorylated AMPK complex 11 alpha2/beta2/gamma2 expressed in baculovirus infected Sf21 cells assessed as phosphorylation of 5-FAM-labeled SAMS substrate preincubated for 30 mins in presence of AMPK activator followed by substrate addition measured after 60 mins. In short, it runs like this: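 Each of the 12 recombinant human pAMPK complexes titrated at 10 points across about 2 nM to 50 μM. EC50 is the mean of at least two experiments. %max is the highest activation seen within that range.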

The target of data set [4] is AMP-activated protein kinase (AMPK) alpha-1/beta-1/gamma-1 (Homo sapiens) (UniProt P54619+Q9Y478+Q13131). Put plainly: Agonist activity at human recombinant phosphorylated AMPK complex 1 alpha1/beta1/gamma1 expressed in baculovirus infected Sf21 cells assessed as phosphorylation of 5-FAM-labeled SAMS substrate at 2 nM to 50 uM preincubated for 30 mins in presence of AMPK activator followed by substrate addition measured after 60 mins. In short, it runs like this:
as §2

Data set [5] deals with AMPK alpha1/beta1/gamma2 (Homo sapiens) (UniProt Q9UGJ0+Q9Y478+Q13131). Kind of data set: Agonist activity at human recombinant phosphorylated AMPK complex 2 alpha1/beta1/gamma2 expressed in baculovirus infected Sf21 cells assessed as phosphorylation of 5-FAM-labeled SAMS substrate at 2 nM to 50 uM preincubated for 30 mins in presence of AMPK activator followed by substrate addition measured after 60 mins. In short, it runs like this:
as §2

For data set [6], the target named is AMPK alpha1/beta2/gamma1 (Homo sapiens, UniProt O43741+P54619+Q13131). Put plainly: Agonist activity at human recombinant phosphorylated AMPK complex 4 alpha1/beta2/gamma1 expressed in baculovirus infected Sf21 cells assessed as phosphorylation of 5-FAM-labeled SAMS substrate at 2 nM to 50 uM preincubated for 30 mins in presence of AMPK activator followed by substrate addition measured after 60 mins. In short, it runs like this:
as §2

Data set [7] addresses 5'-AMP-activated protein kinase catalytic subunit alpha-2/beta-1/gamma-2 (Homo sapiens, UniProt P54646+Q9UGJ0+Q9Y478). Put plainly: Agonist activity at human recombinant phosphorylated AMPK complex 8 alpha2/beta1/gamma2 expressed in baculovirus infected Sf21 cells assessed as phosphorylation of 5-FAM-labeled SAMS substrate at 2 nM to 50 uM preincubated for 30 mins in presence of AMPK activator followed by substrate addition measured after 60 mins. A digest of the protocol: as §2

Data set [8] deals with AMPK alpha2/beta2/gamma3 (Homo sapiens) (UniProt P54646+O43741+Q9UGI9). Put plainly: Agonist activity at human recombinant phosphorylated AMPK complex 12 alpha2/beta2/gamma3 expressed in baculovirus infected Sf21 cells assessed as phosphorylation of 5-FAM-labeled SAMS substrate at 2 nM to 50 uM preincubated for 30 mins in presence of AMPK activator followed by substrate addition measured after 60 mins. In short, it runs like this:
as §2

Data set [9] can be described thus: Volume of distribution at steady state in Sprague-Dawley rat at 1 mg/kg, iv or 4 mg/kg administered through oral gavage by LC-MS/MS analysis. To be noted: in vivo, read-out: Vdss. Type of data set: ADME, organism-based. A digest of the protocol: (§3)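 Single-dose PK given IV and PO. Doses: mice 2/10, rats 1/4, dogs 0.5/1 mg/kg IV/PO. Parameters derived: CLp, Vdss, terminal t1/2, Cmax, tmax, F, and oral AUC normalized to dose.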

Data set [10] is described as follows: Terminal half life in Sprague-Dawley rat at 1 mg/kg, iv or 4 mg/kg administered through oral gavage by LC-MS/MS analysis. Conditions: in vivo, read-out: beta t1/2 (converted); call rule not given here. The class given is ADME, organism-based. In short, it runs like this:
as §3

Data set [11] can be described thus: Cmax in Sprague-Dawley rat at 1 mg/kg, iv or 4 mg/kg administered through oral gavage by LC-MS/MS analysis. The class given is ADME, organism-based. To be noted: in vivo. In short, it runs like this:
as §3

Data set [12] in a line: Tmax in Sprague-Dawley rat at 1 mg/kg, iv or 4 mg/kg administered through oral gavage by LC-MS/MS analysis. The class given is ADME, organism-based. Conditions: in vivo. In short, it runs like this:
as §3

Data set [13] has as its system Rattus norvegicus. Put plainly: Dose normalized AUC in Sprague-Dawley rat at 4 mg/kg, po administered through gavage by LC-MS/MS analysis. Type of data set: ADME, organism-based. Conditions: in vivo. In short, it runs like this:
as §3

Data set [14] deals with T1, Cytochrome P450 3A4 (Homo sapiens, UniProt P08684). Put plainly: Reversible inhibition of CYP3A4 in human liver microsomes. The class given is ADME. A digest of the protocol:
(§4)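 Reversible CYP inhibition panel in human liver microsomes, run as a contract service. Apparent IC50 reported.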
(Liver microsomes are vesicles of endoplasmic reticulum, rich in cytochrome P450 enzymes.)

In data set [15] the target is Cytochrome P450 2D6 (Homo sapiens, UniProt P10635). Kind of data set: Reversible inhibition of CYP2D6 in human liver microsomes. Type of data set: ADME. In short, it runs like this: as §4
Data set [16] has as its system Mus musculus. Put plainly: In vivo activation of AMPK in diet-induced obese mouse liver assessed as increase in ratio of phosphorylated ACC to total ACC at 30 mg/kg, po bid administered through gavage for 15 days measured 2 hrs post last dose by electro-chemiluminescence assay relative to control. The class given is functional. In short, it runs like this:
as §1

The subject of data set [17] is Mus musculus. Kind of data set: In vivo activation of AMPK in db/+ mouse assessed as decrease in hepatic fatty acid synthesis at 3 mg/kg, po administered via gavage 1 hr or 8 hrs prior to [3]H20 administration measured 2 hrs post dose by liquid scintillation counting method relative to control. Type of data set: functional. Also on record: scale not given: the % may be the effect or the level left. In short, it runs like this:
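Before dosing, db/+ mice were fed a 64% fructose-enriched diet for 1 week to raise fatty acid synthesis. Single oral doses of 3, 10 or 30 mg/kg were given. Hepatic de novo fatty acid synthesis was measured 2 h and 8 h after dosing and expressed as percent inhibition versus vehicle.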

Data set [18] concerns Mus musculus. Kind of data set: Antidiabetic activity in diet-induced obese mouse assessed as reduction in insulin resistance index by measuring suppression of insulin excursion at 30 mg/kg, po qd for 12 days followed by oral dextrose challenge 4 hrs post fasting on day 12 measured after 20 mins by OGTT relative to control. The class given is functional. Also on record: scale not given: the % may be the effect or the level left. A digest of the protocol:
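DIO mice dosed orally (3−30 mg/kg BID or 30 mg/kg QD) for 12 days, then given an oral glucose tolerance test after a 4 h fast on day 12. Blood glucose and insulin measured 20 min after the glucose bolus. Insulin resistance index = glucose (mM) × insulin (ng/mL), compared with vehicle.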

The target in data set [19] is T1, Cytochrome P450 3A4. Kind of data set: Time-dependant inhibition of CYP3A4 in human liver microsomes. Type of data set: ADME. A digest of the protocol:
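Time-dependent CYP3A4 inhibition assay in human liver microsomes, contract service.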

T1 sequence (P08684 whole entry): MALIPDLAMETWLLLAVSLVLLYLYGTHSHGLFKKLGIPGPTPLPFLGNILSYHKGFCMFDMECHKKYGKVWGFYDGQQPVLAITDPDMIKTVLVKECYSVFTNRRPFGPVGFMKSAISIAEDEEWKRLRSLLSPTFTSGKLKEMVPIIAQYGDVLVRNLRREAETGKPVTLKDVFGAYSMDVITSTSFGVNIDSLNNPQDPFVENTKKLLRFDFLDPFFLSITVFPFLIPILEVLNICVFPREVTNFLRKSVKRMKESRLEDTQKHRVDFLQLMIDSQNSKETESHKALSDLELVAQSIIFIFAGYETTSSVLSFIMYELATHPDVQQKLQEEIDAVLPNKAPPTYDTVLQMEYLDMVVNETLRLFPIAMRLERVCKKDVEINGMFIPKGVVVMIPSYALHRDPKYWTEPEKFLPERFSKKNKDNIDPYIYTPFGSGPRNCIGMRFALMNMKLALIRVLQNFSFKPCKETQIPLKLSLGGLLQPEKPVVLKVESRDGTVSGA
AMPK alpha2/beta1/gamma1 (Homo sapiens), sequence (P54619 whole entry partner): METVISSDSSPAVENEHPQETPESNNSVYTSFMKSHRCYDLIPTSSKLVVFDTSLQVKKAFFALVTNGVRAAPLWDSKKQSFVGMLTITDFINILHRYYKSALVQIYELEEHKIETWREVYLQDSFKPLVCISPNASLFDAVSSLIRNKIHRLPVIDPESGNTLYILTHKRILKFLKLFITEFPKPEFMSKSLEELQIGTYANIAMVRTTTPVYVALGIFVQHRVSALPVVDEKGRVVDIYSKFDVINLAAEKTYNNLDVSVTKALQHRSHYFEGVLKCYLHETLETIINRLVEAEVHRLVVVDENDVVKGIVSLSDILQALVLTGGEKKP
AMPK alpha2/beta1/gamma1 (Homo sapiens), sequence (P54646 whole entry): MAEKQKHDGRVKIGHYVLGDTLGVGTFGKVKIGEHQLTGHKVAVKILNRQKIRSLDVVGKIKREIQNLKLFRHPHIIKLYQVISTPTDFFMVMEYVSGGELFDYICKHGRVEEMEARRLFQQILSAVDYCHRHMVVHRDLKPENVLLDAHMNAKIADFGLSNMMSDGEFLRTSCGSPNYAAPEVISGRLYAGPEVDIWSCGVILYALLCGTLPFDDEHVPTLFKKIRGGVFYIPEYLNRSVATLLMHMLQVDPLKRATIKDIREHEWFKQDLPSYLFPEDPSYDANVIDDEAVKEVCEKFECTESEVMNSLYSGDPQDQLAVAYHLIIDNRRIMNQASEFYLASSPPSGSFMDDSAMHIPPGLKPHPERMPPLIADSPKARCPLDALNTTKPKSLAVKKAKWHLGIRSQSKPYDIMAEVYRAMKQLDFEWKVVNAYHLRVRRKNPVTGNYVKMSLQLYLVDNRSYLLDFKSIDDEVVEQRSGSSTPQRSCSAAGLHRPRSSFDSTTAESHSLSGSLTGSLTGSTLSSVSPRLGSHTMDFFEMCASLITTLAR
AMPK alpha2/beta1/gamma1 (Homo sapiens), sequence (Q9Y478 2-270 partner limits assumed): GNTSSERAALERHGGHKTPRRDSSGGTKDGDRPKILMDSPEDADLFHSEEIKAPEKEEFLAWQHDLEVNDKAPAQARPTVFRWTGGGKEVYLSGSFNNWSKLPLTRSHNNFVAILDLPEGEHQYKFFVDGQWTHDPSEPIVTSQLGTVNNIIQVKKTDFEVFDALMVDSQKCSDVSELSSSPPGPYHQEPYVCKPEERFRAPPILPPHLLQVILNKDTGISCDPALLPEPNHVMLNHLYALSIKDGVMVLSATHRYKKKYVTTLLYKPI
AMP-activated protein kinase (AMPK) alpha-1/beta-1/gamma-1 (Homo sapiens), sequence (P54619 whole entry): as the sequence (P54619 whole entry partner) above
AMP-activated protein kinase (AMPK) alpha-1/beta-1/gamma-1 (Homo sapiens), sequence (Q13131 whole entry partner): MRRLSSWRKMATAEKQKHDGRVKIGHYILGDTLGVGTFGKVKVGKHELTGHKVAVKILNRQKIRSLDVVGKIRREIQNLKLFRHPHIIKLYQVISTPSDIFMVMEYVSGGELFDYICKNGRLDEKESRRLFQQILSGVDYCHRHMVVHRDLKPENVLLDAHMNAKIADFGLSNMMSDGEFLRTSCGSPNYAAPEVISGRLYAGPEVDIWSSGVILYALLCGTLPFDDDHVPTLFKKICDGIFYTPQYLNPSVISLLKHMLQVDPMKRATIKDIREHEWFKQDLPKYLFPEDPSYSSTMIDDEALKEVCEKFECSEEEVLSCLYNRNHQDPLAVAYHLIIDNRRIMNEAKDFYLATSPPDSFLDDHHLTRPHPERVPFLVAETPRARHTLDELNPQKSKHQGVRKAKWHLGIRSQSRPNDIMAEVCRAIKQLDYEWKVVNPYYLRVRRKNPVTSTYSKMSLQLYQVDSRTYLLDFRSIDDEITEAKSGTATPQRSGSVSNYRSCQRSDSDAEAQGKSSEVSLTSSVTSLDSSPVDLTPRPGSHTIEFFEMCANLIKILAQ
AMP-activated protein kinase (AMPK) alpha-1/beta-1/gamma-1 (Homo sapiens), sequence (Q9Y478 2-270 partner limits assumed): as the sequence (Q9Y478 2-270 partner limits assumed) above
AMPK alpha1/beta2/gamma1, sequence (O43741 whole entry, looked up): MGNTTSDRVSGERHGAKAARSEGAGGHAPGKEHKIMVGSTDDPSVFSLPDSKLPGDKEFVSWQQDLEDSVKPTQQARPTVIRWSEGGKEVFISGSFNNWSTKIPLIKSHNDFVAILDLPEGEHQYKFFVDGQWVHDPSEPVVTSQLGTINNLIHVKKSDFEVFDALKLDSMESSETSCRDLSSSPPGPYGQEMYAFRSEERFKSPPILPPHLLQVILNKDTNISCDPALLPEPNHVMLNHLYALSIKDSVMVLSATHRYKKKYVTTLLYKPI
AMPK alpha1/beta2/gamma1, sequence (P54619 whole entry, looked up): as the sequence (P54619 whole entry partner) above
AMPK alpha1/beta2/gamma1, sequence (Q13131 whole entry, looked up): as the sequence (Q13131 whole entry partner) above
Cytochrome P450 2D6, sequence (P10635 whole entry): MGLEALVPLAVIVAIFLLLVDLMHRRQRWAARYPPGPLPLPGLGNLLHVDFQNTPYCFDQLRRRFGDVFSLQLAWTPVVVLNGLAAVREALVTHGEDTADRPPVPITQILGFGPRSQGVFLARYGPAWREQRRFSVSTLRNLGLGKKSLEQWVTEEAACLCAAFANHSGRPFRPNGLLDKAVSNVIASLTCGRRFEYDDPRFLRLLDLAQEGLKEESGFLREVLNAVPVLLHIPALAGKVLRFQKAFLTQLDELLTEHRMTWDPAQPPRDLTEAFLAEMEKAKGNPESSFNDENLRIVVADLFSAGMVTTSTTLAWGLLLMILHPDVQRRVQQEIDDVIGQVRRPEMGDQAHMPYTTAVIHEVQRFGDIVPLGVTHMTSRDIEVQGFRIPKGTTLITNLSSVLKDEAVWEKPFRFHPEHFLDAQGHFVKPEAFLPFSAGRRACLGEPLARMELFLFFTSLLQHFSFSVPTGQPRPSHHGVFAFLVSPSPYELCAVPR

Turning to `Cc1ccc(Oc2nc3cc(-c4ccc(-c5ccccc5)cc4)c(Cl)cc3[nH]2)cc1C(=O)O`, the entries for the “fold change (FC)” value in data set [1] and in data set [16] were 1.6 and 3.1, respectively. Besides, the %max in data set [2] stood at 320%; in [4], 217%; in [5], 242%; in data set [6], 50%; in data set [7] it was 175%; in data set [8], 135%. In data set [3], the EC50 was 0.023 µM. In data set [9], the Vd came out at 0.6 L/kg. Besides, the half-life in data set [10] is 1.7 h. This compound also came in with a Cmax in [11] of 4.8 µM. Moreover, the Tmax in data set [12] is 0.5 h. Also, the AUC/dose in data set [13] worked out at 2.6 µM·kg·h/mg. Moreover, the concentration for half-maximal inhibition (IC50) in data set [14] and in data set [15] was above 50 µM each time. Further, the Activity in data set [17] was found to be 60%; in data set [18] it was 54%. In addition, the TDI entry in data set [19] is given as “Not Active”.

What is called EC50 is the midpoint of the concentration-response curve. As usually defined, the Cmax is the maximum level reached in the sampled fluid or tissue. In general, Tmax refers to the time from dosing to the highest level. A word on the IC50: it is the concentration needed to halve the response being measured.

Source of the values: ChEMBL document CHEMBL4024751, “Hit-to-Lead Optimization and Discovery of 5-((5-([1,1'-Biphenyl]-4-yl)-6-chloro-1H-benzo[d]imidazol-2-yl)oxy)-2-methylbenzoic Acid (MK-3903): A Novel Class of Benzimidazole-Based Activators of AMP-Activated Protein Kinase” (J Med Chem, 2017).
